Assay results published in ChEMBL document CHEMBL4689842, “EUbOPEN Chemogenomics Library wave 1” (2021).

What was measured:
Assay type in all cases: toxicity, cell-based
HEK-293T = experiment: Incucyte cell viability with HEK293T; details: human, 10 µM, compound concentration 10 uM; further: filed as whole numbers so only -1 and 0 and 1 occur
U2OS = experiment: Incucyte cell viability with U2OS; details: human, 10 µM, compound concentration 10 uM; further: filed as whole numbers so only -1 and 0 and 1 occur
Fibroblast = experiment: Multiplex assay against human fibroblast
In short: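 Values for tubulin, mitochondrial-mass and membrane-permeability phenotypes are per cents of cells with healthy nuclei. These cells were identified by CellPathfinder machine-learning gating of live cells that had been stained at seeding with Hoechst33342, BioTracker Green Microtubule Cytoskeleton Dye, MitoTracker Red and Annexin V Alexa Fluor 680 and imaged on a CQ1 microscope at 37°C and 5% CO2 after compound addition. The gating first set Hoechst high-intensity objects apart from normal cells, then split normal cells into healthy, pyknosed or fragmented nuclei, and pyknosed cells into mitotic or apoptotic.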

[1] = 6 h, replicate number 1, timepoint 6 hours
[2] = 12 h, replicate number 1, timepoint 12 hours
[3] = 18 h, replicate number 1, timepoint 18 hours
[4] = 24 h, replicate number 1, timepoint 24 hours
[5] = 12 h, 1 µM, compound concentration 1 uM, replicate 1
[6] = 12 h, 1 µM, compound concentration 1 uM, replicate 2
[7] = 12 h, 10 µM, compound concentration 10 uM, replicate 1
[8] = 12 h, 10 µM, compound concentration 10 uM, replicate 2
[9] = 24 h, 1 µM, compound concentration 1 uM, replicate 1
[10] = 24 h, 1 µM, compound concentration 1 uM, replicate 2
[11] = 24 h, 10 µM, compound concentration 10 uM, replicate 1
[12] = 24 h, 10 µM, compound concentration 10 uM, replicate 2

## Cl.Cn1c2c(c3ccc(Cl)c(Cl)c31)C(C#N)C1(CCNCC1)NC2=O (configuration not stated)
HEK-293T; [1]
  Growth Rate: 0
HEK-293T; [2]
  Growth Rate: 0
HEK-293T; [3]
  Growth Rate: 0
HEK-293T; [4]
  Growth Rate: 0
U2OS; 0 h, replicate number 1, timepoint 0 hours
  Growth Rate: 0
U2OS; [1]
  Growth Rate: 0
U2OS; [2]
  Growth Rate: 0
U2OS; [3]
  Growth Rate: 0
U2OS; [4]
  Growth Rate: 0
Fibroblast; [5]
  Population Apoptotic (%): 75%
  Population Fragmented Nuclei (%): 35%
  Population Healthy Nuclei (%): 51%
  Population Hoechst High Intensity Objects (%): 11%
  Population Membrane Permeable-Phenotype (%): 8%
  Population Mitochondria Different-Phenotype (%): 2%
  Population Mitotic Cells (%): 25%
  Population Normal (%): 88%
  Population Pyknosed Nuclei (%): 13%
  Population Tubulin-Different-Phenotype (%): 6%
  Total Cell Count: 332
Fibroblast; [6]
  Population Apoptotic (%): 50%
  Population Fragmented Nuclei (%): 59%
  Population Healthy Nuclei (%): 33%
  Population Hoechst High Intensity Objects (%): 32%
  Population Membrane Permeable-Phenotype (%): 9%
  Population Mitochondria Different-Phenotype (%): 9%
  Population Mitotic Cells (%): 50%
  Population Normal (%): 67%
  Population Pyknosed Nuclei (%): 6%
  Population Tubulin-Different-Phenotype (%): 9%
  Total Cell Count: 92
Fibroblast; [7]
  Population Apoptotic (%): 64%
  Population Fragmented Nuclei (%): 44%
  Population Healthy Nuclei (%): 40%
  Population Hoechst High Intensity Objects (%): 19%
  Population Membrane Permeable-Phenotype (%): 8%
  Population Mitochondria Different-Phenotype (%): 6%
  Population Mitotic Cells (%): 35%
  Population Normal (%): 80%
  Population Pyknosed Nuclei (%): 14%
  Population Tubulin-Different-Phenotype (%): 37%
  Total Cell Count: 482
Fibroblast; [8]
  Population Apoptotic (%): 40%
  Population Fragmented Nuclei (%): 48%
  Population Healthy Nuclei (%): 39%
  Population Hoechst High Intensity Objects (%): 23%
  Population Membrane Permeable-Phenotype (%): 5%
  Population Mitochondria Different-Phenotype (%): 2%
  Population Mitotic Cells (%): 60%
  Population Normal (%): 76%
  Population Pyknosed Nuclei (%): 11%
  Population Tubulin-Different-Phenotype (%): 73%
  Total Cell Count: 112
Fibroblast; [9]
  Population Apoptotic (%): 67%
  Population Fragmented Nuclei (%): 38%
  Population Healthy Nuclei (%): 50%
  Population Hoechst High Intensity Objects (%): 15%
  Population Membrane Permeable-Phenotype (%): 4%
  Population Mitochondria Different-Phenotype (%): 3%
  Population Mitotic Cells (%): 32%
  Population Normal (%): 84%
  Population Pyknosed Nuclei (%): 10%
  Population Tubulin-Different-Phenotype (%): 4%
  Total Cell Count: 379
Fibroblast; [10]
  Population Apoptotic (%): 0%
  Population Fragmented Nuclei (%): 67%
  Population Healthy Nuclei (%): 31%
  Population Hoechst High Intensity Objects (%): 29%
  Population Membrane Permeable-Phenotype (%): 9%
  Population Mitochondria Different-Phenotype (%): 0%
  Population Mitotic Cells (%): 100%
  Population Normal (%): 70%
  Population Pyknosed Nuclei (%): 1%
  Population Tubulin-Different-Phenotype (%): 19%
  Total Cell Count: 95
Fibroblast; [11]
  Population Apoptotic (%): 61%
  Population Fragmented Nuclei (%): 28%
  Population Healthy Nuclei (%): 55%
  Population Hoechst High Intensity Objects (%): 37%
  Population Membrane Permeable-Phenotype (%): 6%
  Population Mitochondria Different-Phenotype (%): 10%
  Population Mitotic Cells (%): 38%
  Population Normal (%): 62%
  Population Pyknosed Nuclei (%): 15%
  Population Tubulin-Different-Phenotype (%): 38%
  Total Cell Count: 492
Fibroblast; [12]
  Population Apoptotic (%): 87%
  Population Fragmented Nuclei (%): 42%
  Population Healthy Nuclei (%): 42%
  Population Hoechst High Intensity Objects (%): 43%
  Population Membrane Permeable-Phenotype (%): 9%
  Population Mitochondria Different-Phenotype (%): 14%
  Population Mitotic Cells (%): 12%
  Population Normal (%): 56%
  Population Pyknosed Nuclei (%): 16%
  Population Tubulin-Different-Phenotype (%): 42%
  Total Cell Count: 89
